Results published in ChEMBL document CHEMBL3596101, “The Mechanism of Ca(2+) Movement in the Involvement of Baicalein-Induced Cytotoxicity in ZR-75-1 Human Breast Cancer Cells” (J Nat Prod, 2015).
Active and inactive are the calls of the source. The rule behind the calls is not given here.

What was measured:
[1] = test system: ZR-75-1; test: Increase in intracellular Ca2+ level in human ZR-75-1 cells at 40 uM treated for 60 secs post PLC inhibitor U73122 addition by fura-2-AM dye-based spectrofluorophotometric analysis in presence of Ca2+ free medium; assay type: functional, cell-based
How it was run: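 Performed in Ca2+-free medium with fura-2-loaded ZR-75-1 cells. Response expressed relative to 40 μM compound alone (100%). Three experiments.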

[2] = test system: ZR-75-1; test: Increase in intracellular Ca2+ level in human ZR-75-1 cells at 40 uM measured every 150 secs by fura-2-AM dye-based spectrofluorophotometric analysis in presence of Ca2+ free medium with PKC inhibitor GF109203X; assay type: functional, cell-based
How it was run: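 In Ca2+-free medium, GF109203X (2 μM) was added 1 min before 40 μM compound to fura-2-loaded ZR-75-1 cells in a 25 °C cuvette. Response = net area under curve as % of compound alone. Three experiments.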

[3] = test system: ZR-75-1; test: Induction of reactive oxygen species production in human ZR-75-1 cells at 20 to 40 uM after 24 hrs by DCFH-DA probe-based flow cytometric analysis in presence of Ca2+ containing medium with Ca2+ chelator BAPTA-AM; assay type: functional, cell-based
How it was run: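 ZR-75-1 cells treated with 20–40 μM compound for 24 h, with 5 μM BAPTA-AM added first where indicated. Cells suspended at 1 × 10^6/mL, loaded with 10 μM DCFH-DA for 30 min at 37 °C. DCF read by flow cytometry (488 nm excitation, 530/30 nm filter, 10000 cells). % H2O2-positive (M1) after subtracting the baseline without probe. Three experiments.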

[4] = test system: ZR-75-1; test: Change in endoplasmic reticulum Ca2+ pump inhibitor thapsigargin-induced intracellular Ca2+ increase in human ZR-75-1 cells at 40 uM pretreated with thapsigargin followed by compound addition in presence of Ca2+ free medium; assay type: functional, cell-based
How it was run: (§1)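 ZR-75-1 cells loaded with 2 μM fura-2-AM for 30 min at 25 °C, then suspended in Ca2+-free medium (pH 7.4; 0.3 mM EGTA, 3 mM MgCl2). Stirred cuvette at 25 °C. Thapsigargin (1 μM) or BHQ (50 μM) given before or after 40 μM compound. Excitation 340/380 nm, emission 510 nm, read at 1 s intervals. [Ca2+]i calibrated with Triton X-100/CaCl2 then EGTA.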

[5] = test system: ZR-75-1; test: Increase in intracellular Ca2+ level in human ZR-75-1 cells treated for 25 secs by fura-2-AM dye-based spectrofluorophotometric analysis in presence of Ca2+-free medium; assay type: functional, cell-based
How it was run: (§2)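 Fura-2-loaded ZR-75-1 cells (0.5 million per 1 mL, stirred, 25 °C) in Ca2+-containing or Ca2+-free medium. Compound added at 25 s. 340/380 nm excitation, 510 nm emission at 1 s intervals, calibrated to nM. Concentration-response from baseline-subtracted area under curve (25–250 s) as % of 50 μM response in Ca2+ medium. EC50 from Hill fit. Three experiments.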

[6] = test system: ZR-75-1; test: Increase in intracellular Ca2+ level in human ZR-75-1 cells at 40 uM treated for 25 secs by fura-2-AM dye-based spectrofluorophotometric analysis in presence of Ca2+ containing medium (reference value: 50 +/- 3 nM); assay type: functional; how it was run: as §2
[7] = test system: ZR-75-1; test: Induction of apoptosis in human ZR-75-1 cells at 20 to 50 uM preincubated for 24 hrs followed by antioxidant N-Acetylcysteine and Ca2+ chelator BAPTA-AM addition by annexin V-FITC/propidium iodide staining-based flow cytometric analysis; assay type: functional, cell-based
[8] = test system: ZR-75-1; test: Inhibition of endoplasmic reticulum Ca2+ pump inhibitor BHQ-induced intracellular Ca2+ increase in human ZR-75-1 cells at 40 uM pretreated with compound followed by BHQ induction in presence of Ca2+ free medium; assay type: functional, cell-based; how it was run: as §1
[9] = test system: ZR-75-1; test: Increase in intracellular Ca2+ level in human ZR-75-1 cells at 50 uM treated for 25 secs by fura-2-AM dye-based spectrofluorophotometric analysis in presence of Ca2+ containing medium (reference value: 50 +/- 3 nM); assay type: functional; settings: in the assay text read “40 uM treated” for “50 uM treated”; how it was run: as §2
[10] = test system: ZR-75-1; test: Induction of apoptosis in human ZR-75-1 cells at 20 to 40 uM after 24 hrs by annexin V-FITC/propidium iodide staining-based flow cytometric analysis in presence of Ca2+ chelator BAPTA-AM; assay type: functional, cell-based
How it was run: (§3)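 ZR-75-1 cells exposed to 20–40 μM compound for 24 h, with 5 μM BAPTA-AM or NAC added first where indicated. Cells stained with Alexa Fluor 488 annexin V/PI for 15 min, at least 20000 cells analysed by flow cytometry (488 nm excitation, 530/575 nm filters). Early = annexin V+/PI−, late = annexin V+/PI+. Three independent biological replicates.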

[11] = test system: ZR-75-1; test: Induction of apoptosis in human ZR-75-1 cells assessed as late apoptotic cells at 30 uM after 24 hrs by annexin V-FITC/propidium iodide staining-based flow cytometric analysis (reference value: 2.53%); assay type: functional; how it was run: as §3
[12] = test system: ZR-75-1; test: Induction of Ca2+ influx in human ZR-75-1 cells at 40 uM by measuring Mn2+ quenching of fura-2-AM for 200 secs by spectrofluorophotometric analysis in presence of Ca2+ containing medium; assay type: functional, cell-based
How it was run: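 Mn2+ quench assay: 50 μM MnCl2 added to fura-2-loaded ZR-75-1 cells in Ca2+-containing medium 1 min before recording. Excitation 360 nm (Ca2+-insensitive), emission 510 nm, 1 s intervals, 25 °C. Compound (40 μM) added during the trace, recorded up to 200 s. Arbitrary units, three experiments.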

[13] = test system: ZR-75-1; test: Induction of apoptosis in human ZR-75-1 cells assessed as increase in cleaved caspase-9 level at 20 to 40 uM after 24 hrs by Western immunoblot analysis; assay type: functional, cell-based
How it was run: (§4)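 Confluent ZR-75-1 cells (3 × 10^6/dish) treated with 20, 30 or 40 μM compound for 24 h. Where used, 5 μM BAPTA-AM or 5 μM NAC was added before the compound. About 50 μg lysate protein run on 10% SDS-PAGE, transferred to PVDF, probed for cleaved caspase-9/-3 and β-actin, chemiluminescence. Densitometry normalized to β-actin. Three experiments.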

[14] = test system: ZR-75-1; test: Induction of apoptosis in human ZR-75-1 cells assessed as activation of caspase-9 at 20 to 40 uM preincubated for 24 hrs followed by antioxidant N-Acetylcysteine addition by Western immunoblot analysis; assay type: functional, cell-based; how it was run: as §4
[15] = test system: ZR-75-1; test: Induction of apoptosis in human ZR-75-1 cells at 20 to 40 uM preincubated for 24 hrs followed by antioxidant N-Acetylcysteine addition by annexin V-FITC/propidium iodide staining-based flow cytometric analysis; assay type: functional, cell-based; how it was run: as §3
[16] = test system: ZR-75-1; test: Induction of apoptosis in human ZR-75-1 cells assessed as early apoptotic cells at 30 uM after 24 hrs by annexin V-FITC/propidium iodide staining-based flow cytometric analysis (reference value: 6.84%); assay type: functional; how it was run: as §3
[17] = test system: ZR-75-1; test: Increase in intracellular Ca2+ level in human ZR-75-1 cells at 40 uM measured every 150 secs by fura-2-AM dye-based spectrofluorophotometric analysis in presence of Ca2+ containing medium with PKC inhibitor GF109203X; assay type: functional, cell-based
How it was run: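 In Ca2+-containing medium (2 mM CaCl2), 2-APB (30 μM) or GF109203X (2 μM) was added 1 min before 40 μM compound to fura-2-loaded ZR-75-1 cells at 25 °C. Response = net area under curve over a 150 s interval, as % of compound alone. Mean ± SEM, n=3.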

[18] = test system: ZR-75-1; test: Inhibition of endoplasmic reticulum Ca2+ pump inhibitor thapsigargin-induced intracellular Ca2+ increase in human ZR-75-1 cells at 40 uM pretreated with compound followed by thapsigargin induction in presence of Ca2+ free medium; assay type: functional, cell-based; how it was run: as §1
[19] = test system: ZR-75-1; test: Induction of apoptosis in human ZR-75-1 cells assessed as activation of caspase-9 at 20 to 40 uM preincubated for 24 hrs followed by Ca2+ chelator BAPTA-AM addition by Western immunoblot analysis; assay type: functional, cell-based; how it was run: as §4
[20] = test system: ZR-75-1; test: Effect on endoplasmic reticulum Ca2+ pump inhibitor BHQ-induced intracellular Ca2+ increase in human ZR-75-1 cells at 40 uM pretreated with BHQ followed by compound addition in presence of Ca2+ free medium; assay type: functional, cell-based; how it was run: as §1
[21] = test system: ZR-75-1; test: Increase in intracellular Ca2+ level in human ZR-75-1 cells at 40 uM by fura-2-AM dye-based spectrofluorophotometric analysis in presence of Ca2+ containing medium with Ca2+ chelator BAPTA-AM; assay type: functional, cell-based
How it was run: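 Fura-2-loaded ZR-75-1 cells treated with 5 μM BAPTA-AM, then 40 μM compound in Ca2+-containing medium (2 mM CaCl2, pH 7.4). Ratio fluorescence 340/380 nm excitation, 510 nm emission, 25 °C cuvette.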

For `O=c1cc(-c2ccccc2)oc2cc(O)c(O)c(O)c12` [BAICALEIN], the Activity [1] was “inactive”, the Activity [2] was “inactive” and the Activity [3] was “inactive”. The Activity [4] was “inactive”, the EC50 [5] was 35 µM and the Activity [6] was 220 nM. The Activity [7] was “inactive”, the inhibition [8] was “Active” and the Activity [9] was 220 nM. The Activity [10] was “inactive”, the Activity [11] was 1.96% and the Activity [12] was “Active”. For the same compound, the Activity [13] was “Active”, the Activity [14] was “inactive” and the Activity [15] was “inactive”. The Activity [16] was 50.72%, the Activity [17] was “inactive” and the inhibition [18] was “Active”. For the same compound, the Activity [19] was “inactive”, the Activity [20] was “inactive” and the Activity [21] was “inactive”.
